In the library only some 3.2% were active in any assay of this set; here they are far more common.
rCAG binder: binds r(CAG) RNA repeats. 370,000 compounds, 1.3% hits. inhibition, % at 3 µM. AID 651821. r(CAG) RNA repeat, TO-PRO-1 dye displacement fluorescence;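 active means inhibition above the plate cutoff, the mean of all test compounds on that plate plus 3 SD, cut at about 35% in these data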;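 further: 0% = DMSO alone and 100% = 100 µM mitoxantrone as full dye displacement; higher means more dye released from RNA so lower well fluorescence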
mABHD4 FP: ABHD4 (mouse) inhibition, primary FP screen; Q8VD66; purified mABHD4, FP-Rh probe fluorescence polarization; inhibition, % at 8.92 µM; AID 720543; 370,000 compounds, 0.54% hits;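 active means inhibition exceeding the mean over every tested compound plus 3 SD, cut at about 30% in these data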;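 further: 0% = plate median of compound wells and 100% = S159A mutant with DMSO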
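Material: mouse ABHD4 enzyme, wild type; Benchmarks: S159A mutant high control, sample median low control; Buffer or medium: HEPES pH 7.0, NaCl, Pluronic buffer; Signal: fluorescence polarization; Read-out: percent inhibition of probe binding, normalized to plate controls; Timing: pre-incubation 45 min, probe exposure 60 min, at 25 °C; Dosing: 8.92 µM, single dose.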
DAGLB inh: blocks human DAGLB lipase activity | Q8NCG7 | HEK293T DAGLB membrane lysate, EnzChek fluorogenic substrate | inhibition, % at 5.17 µM | 340,000 compounds, 0.059% hits | AID 504411; in the data active means inhibition above about 34%;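 further: 0% = enzyme with vehicle and 100% = wells lacking enzyme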
HTRA1 inhibitor: inhibitors of human serine peptidase HTRA1 | Q92743 | recombinant HTRA1, FP-rhodamine activity-based probe, fluorescence polarization | inhibition, % at 5.96 µM | 340,000 compounds, 0.5% hits; in the data active means inhibition above about 36%;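 further: 0% = enzyme with DMSO and 100% = wells lacking enzyme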
Target sequence (Q92743 whole entry, looked up): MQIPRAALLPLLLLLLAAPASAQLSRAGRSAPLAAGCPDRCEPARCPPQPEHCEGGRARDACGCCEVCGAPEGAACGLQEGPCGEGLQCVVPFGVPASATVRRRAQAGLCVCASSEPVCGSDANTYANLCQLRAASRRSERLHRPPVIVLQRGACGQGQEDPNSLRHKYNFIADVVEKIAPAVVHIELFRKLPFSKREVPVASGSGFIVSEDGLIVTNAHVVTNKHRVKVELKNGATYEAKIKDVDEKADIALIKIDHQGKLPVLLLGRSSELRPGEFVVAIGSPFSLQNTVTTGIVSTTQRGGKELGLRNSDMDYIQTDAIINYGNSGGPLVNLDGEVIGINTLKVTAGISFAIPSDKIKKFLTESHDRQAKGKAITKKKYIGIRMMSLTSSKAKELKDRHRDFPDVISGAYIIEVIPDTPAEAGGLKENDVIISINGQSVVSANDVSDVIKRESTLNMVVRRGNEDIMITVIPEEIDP
PRMT1 FP inh: PRMT1 (human) inhibition, primary screen. Q99873. 370,000 compounds, 1.3% hits. recombinant PRMT1, activity-based probe fluorescence polarization. inhibition, % at 2.79 µM. AID 652257;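 active means inhibition above about 21% made by adding two undisclosed values, limit read from the data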
LEDGF integ inh: blocks HIV-1 LEDGF/p75-dependent DNA integration | TR-FRET IN-LEDGF/p75 DNA integration, Eu/Cy5 | inhibition, % at 3.7 µM | 370,000 compounds, 0.64% hits | AID 743269;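 active means inhibition above the screen-wide mean plus 3 SD, cut at about 13% in these data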;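 further: signal is the Cy5 over europium emission ratio at 671 and 618 nm; 0% = plate median of compound wells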
PRMT1 inh conf: confirmation of human PRMT1 inhibitors | shares compounds with PRMT1 FP inh | recombinant His-PRMT1, activity-based probe fluorescence polarization | inhibition, % at 2.79 µM | 3,300 compounds, 42% hits;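 active means mean inhibition across replicates above the hit cutoff derived for the earlier primary screen, cut at about 22% in these data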
Starred values were filed as active, the others as inactive; nt = no result shown; ! = not active in a repeat.

SMILES	rCAG binder	mABHD4 FP	DAGLB inh	HTRA1 inhibitor	PRMT1 FP inh	LEDGF integ inh	PRMT1 inh conf
COC(=O)[C@@]1(Cc2ccc(OC)cc2)[C@H]2c3cc(C(=O)N4CCCC4)n(Cc4ccc(C)o4)c3C[C@H]2CN1C(=O)c1ccccc1	3	3	nt	nt	39*	2	3
O=c1[nH]c(-c2ccccn2)nc2sc(-c3ccccc3)cc12	4	-1	-4	10	33*	-6	-5
Cc1nnsc1C(=O)N1CCCC(C(=O)c2ccc(C(F)(F)F)cc2)C1 (configuration not stated)	-2	5	0	2	-2	4	nt
COc1ccc(OC)c(N=c2ssnc2Cl)c1	8	13	-4	13	75*	-2	81*
O=C1N/C(=C/c2ccc(N3CCOCC3)o2)C(=O)N1c1cccc(Cl)c1	14	-15	3	-2	30*	3	-7
C/C(Cc1ccccc1)=N\NC(=O)CNC(=O)c1ccc(F)cc1	-2	0	-3	0	-1	2	nt
Oc1ccc(/C=C/c2ccccc2F)c2cccnc12	nt	22	nt	nt	-3	-1	nt
Cn1c(=O)c(=O)n(C)c2cc(S(=O)(=O)N3CCCC3C(=O)Nc3ccccc3F)ccc21 (configuration not stated)	2	-6	0	-2	5	0	nt
Oc1sc(C=Nc2ccccc2)c2ccccc12	-20	1	-15	1	1	1	nt
COc1ccc(CN2C[C@@H](CO)O[C@@H](n3cnc4c(N5CCN(C)CC5)ncnc43)C2)cc1	1	-11	nt	nt	7	2	nt
Cc1ccc2cc(CN(C(=O)c3ccco3)c3ccccc3)c(=O)[nH]c2c1	6	-11	-14	3	53*	-1	-6
CCCc1nc2c(C)cc(Br)cn2c1Cc1ccccc1C(F)(F)F	5	11	nt	nt	0	1	nt
CC(/C=C/C(=O)c1ccc(C)cc1)=C\c1ccccc1	3	-5	-20	-26	15	8	nt
Cc1cc(=O)oc2cc(OCC(=O)OCC(=O)NCCc3ccccc3)ccc12	-4	-4	-1	3	27*!	-2	-2
COc1ccc2[nH]c(=O)c(CNc3ccccc3)cc2c1	8	17	2	8	25*	-4	1
Cc1cccc2cc(C(c3nnnn3Cc3ccccc3)N3CCCc4ccccc43)c(=O)[nH]c12 (configuration not stated)	6	5	3	0	26*	6	-3
C=CCOc1c(Br)cc(CNc2ccc3[nH]c(=O)[nH]c3c2)cc1OCC	-1	12	2	1	30*	-1	15
S=C1SCN(Cc2ccccn2)CN1Cc1ccco1	7	6	-5	1	30*	9	13
CC(=O)c1c(C)oc2ccc(NS(=O)(=O)c3ccc(F)cc3C)cc12	3	-4	0	-10	2	-1	nt
C=CCOc1ccc(C2C(C(=O)c3cccs3)=C(O)C(=O)N2c2nnc(C)s2)cc1 (configuration not stated)	7	-9	0	-11	41*	0	25*
COc1ccc(NC(=S)NNS(=O)(=O)c2ccc3ccccc3c2)c(OC)c1	14	10	0	1	27*	-2	13
Cc1ccc2nc(NNC(=O)c3ccc4c(c3)OCCO4)sc2c1	7	14	2	11	8	2	nt
Cc1cc(=O)n(-c2ccccc2Cl)[nH]1	0	1	0	4	2	1	nt
Cc1ccc(-c2nn(-c3ccccc3)cc2CN(Cc2ccccc2)C(=O)c2ccco2)o1	6	-9	-1	-54	39*	1	19
O=C(OCC(=O)N1N=C(c2ccc(Cl)cc2)CC1c1ccco1)c1cncc(Br)c1 (configuration not stated)	26	7	3	-32	34*	2	5
SMILES	rCAG binder	mABHD4 FP	DAGLB inh	HTRA1 inhibitor	PRMT1 FP inh	LEDGF integ inh	PRMT1 inh conf
O=C(COC(=O)/C=C/c1ccc(Cl)cc1Cl)Nc1cccc(S(=O)(=O)NC2=NCCC2)c1	7	-6	-3	-8	0	-1	nt
CC(=O)Nc1ccc(S(=O)(=O)NCCSCc2ccco2)cc1	15	0	0	-3	28*	1	61*
O=C(O)c1cccc2sc3cc(Cl)ccc3c(=O)c12	2	4	3	8	-3	3	nt
O=C(N/N=C\c1cccnc1)C1c2ccccc2Oc2ccccc21	0	-5	0	-11	-3	0	nt
COc1cc(OC)cc(C(=O)/C=C2\Sc3ccccc3N2C)c1	-1	-4	0	-4	0	-2	nt
COc1ccccc1CN(Cc1cc2c(C)ccc(C)c2[nH]c1=O)Cc1nnnn1Cc1ccco1	17	6	2	-16	37*	9	6
Nc1ccccc1-c1ccc(Cl)cc1	4	-4	-3	1	2	-5	nt
O=C1CSC(=S)N1N=Cc1ccccc1O	15	15	1	8	53*	-1	74*
Cn1c(N)c(C(=O)CSc2nc3ccccc3[nH]2)c(=O)n(C)c1=O	2	6	0	-5	28*	0	1
CC(=NCCc1ccccc1)C1=C(O)C(c2ccccc2)OC1=O (configuration not stated)	-3	1	0	-2	6	-3	nt
O=C(CCCc1nc2ccccc2s1)N1CCN(c2ccccc2F)CC1	-6	-1	-5	-4	-6	2	nt
Cc1ccc(-c2noc(CN(C(=O)Cc3ccccc3)C(C)C)n2)cc1	-5	8	-5	-11	0	1	nt
O=C1CSC(=S)N1/N=C/c1ccc2c(c1)OCCO2	13	-4	-2	3	27*	3	10
CS(=O)(=O)Nc1cccc(-c2cn3c(n2)SCC3)c1	5	-4	-2	2	1	0	nt
CN1C(=O)CC(=O)N(C)c2cc(S(=O)(=O)N(C)Cc3ccccc3)ccc21	-1	-3	-3	-4	54*	-1	36*
CC(C)(C)C1(O)CC(C(F)(F)F)=NN1C(=O)CCc1ccccc1 (configuration not stated)	-7	-4	-5	-3	-1	-1	nt

Assay outcomes deposited in PubChem BioAssay by The Scripps Research Institute Molecular Screening Center.
